Assay results: ChEMBL document CHEMBL5120973, “Discovery of Desmuramylpeptide NOD2 Agonists with Single-Digit Nanomolar Potency” (ACS Med Chem Lett, 2022)
Active and inactive are the calls of the source. The rule behind the calls is not given here.

Assays:
[1] = target: Nucleotide-binding oligomerization domain-containing protein 2 (Homo sapiens) (UniProt Q9HC29); assay: Agonist activity at NOD2 in human PBMC assessed as induction of TNFalpha production at 1 uM incubated for 18 hrs; assay type: cell-based; conditions: filed as agonist
Procedure, shortened: (§1)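 500,000 cells/well in 500 μL medium, treated 18 h at 37 °C, 5% CO2 against a 0.1% DMSO vehicle. Cell-free supernatants stored at -80 °C. Cytokines measured by cytometric bead array (human inflammatory cytokines) on a flow cytometer.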

[2] = target: Nucleotide-binding oligomerization domain-containing protein 2 (Homo sapiens) (UniProt Q9HC29); assay: Agonist activity at NOD2 in human PBMC assessed as induction of IL-1beta production at 1 uM incubated for 18 hrs; assay type: cell-based; conditions: filed as agonist; procedure, shortened: as §1
[3] = target: Nucleotide-binding oligomerization domain-containing protein 2 (Homo sapiens) (UniProt Q9HC29); assay: Agonist activity at NOD2 in human PBMC assessed as induction of IL-6 production at 1 uM incubated for 18 hrs; assay type: cell-based; conditions: filed as agonist; procedure, shortened: as §1
[4] = target: Nucleotide-binding oligomerization domain-containing protein 2 (Homo sapiens) (UniProt Q9HC29); assay: Agonist activity at NOD2 in human PBMC assessed as induction of IL-8 production at 1 uM incubated for 18 hrs; assay type: cell-based; conditions: filed as agonist; procedure, shortened: as §1
PBMC [5] = assay: Synergistic potentiation of IFN-gamma-induced cytotoxicity of human PBMCs against human K562 cells assessed as increase in dead cells level at 1 uM incubated for 18 hrs before addition of K562 cells by CFSE/Sytox Blue staining based flow cytometry relative to control
[6] = target: Nucleotide-binding oligomerization domain-containing protein 2 (Homo sapiens) (UniProt Q9HC29); assay: Synergistic agonist activity at NOD2 in human PBMC assessed as induction of IL-6 production at 1 uM incubated for 18 hrs in presence of IFN-gamma; assay type: cell-based; conditions: filed as agonist
Procedure, shortened: (§2)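 PBMCs (500,000/well) treated with agonist at 1 μM together with LPS (10 ng/mL) or IFN-γ (200 U/mL); vehicle 0.1% DMSO. Supernatants taken after 18 h at 37 °C, 5% CO2, stored at -80 °C, then assayed for cytokines by cytometric bead array on a flow cytometer.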

[7] = target: Nucleotide-binding oligomerization domain-containing protein 2 (Homo sapiens) (UniProt Q9HC29); assay: Synergistic agonist activity at NOD2 in human PBMC assessed as induction of IL-1beta production at 1 uM incubated for 18 hrs in presence of LPS; assay type: cell-based; conditions: filed as agonist; procedure, shortened: as §2
[8] = target: T1, Nucleotide-binding oligomerization domain-containing protein 2 (Mus musculus) (UniProt Q8K3Z0); assay: Agonist activity at mouse NOD2 expressed in RAW -Blue NOD2 reporter cells by colorimetry based SEAP assay; conditions: filed as agonist
T1 sequence (whole entry): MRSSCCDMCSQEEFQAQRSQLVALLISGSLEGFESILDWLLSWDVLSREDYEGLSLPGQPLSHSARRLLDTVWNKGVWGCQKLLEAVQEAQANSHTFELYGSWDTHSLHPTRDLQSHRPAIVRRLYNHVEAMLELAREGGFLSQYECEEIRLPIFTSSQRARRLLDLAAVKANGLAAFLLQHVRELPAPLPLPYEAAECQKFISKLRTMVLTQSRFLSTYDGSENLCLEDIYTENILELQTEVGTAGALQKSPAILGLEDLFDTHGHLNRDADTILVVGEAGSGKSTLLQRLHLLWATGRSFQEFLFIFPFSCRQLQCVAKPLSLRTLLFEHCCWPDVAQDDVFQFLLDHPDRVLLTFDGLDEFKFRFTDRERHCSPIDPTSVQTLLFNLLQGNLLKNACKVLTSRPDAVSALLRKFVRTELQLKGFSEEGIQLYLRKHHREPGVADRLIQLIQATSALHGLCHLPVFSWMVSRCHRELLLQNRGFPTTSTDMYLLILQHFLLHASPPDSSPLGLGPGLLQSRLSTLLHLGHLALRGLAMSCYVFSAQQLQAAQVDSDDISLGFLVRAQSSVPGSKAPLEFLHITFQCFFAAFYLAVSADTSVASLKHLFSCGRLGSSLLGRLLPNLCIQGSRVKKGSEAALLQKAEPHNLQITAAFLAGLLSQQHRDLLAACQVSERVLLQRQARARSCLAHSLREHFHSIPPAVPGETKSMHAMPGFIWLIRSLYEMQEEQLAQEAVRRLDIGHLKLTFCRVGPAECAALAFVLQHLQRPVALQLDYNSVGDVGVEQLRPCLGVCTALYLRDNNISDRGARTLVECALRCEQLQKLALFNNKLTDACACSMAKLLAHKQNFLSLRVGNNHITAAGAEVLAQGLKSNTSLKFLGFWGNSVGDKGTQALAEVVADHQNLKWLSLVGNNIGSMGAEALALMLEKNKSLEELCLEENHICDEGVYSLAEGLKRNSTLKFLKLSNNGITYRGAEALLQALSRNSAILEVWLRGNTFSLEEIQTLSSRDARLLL

[9] = target: Nucleotide-binding oligomerization domain-containing protein 2 (Homo sapiens) (UniProt Q9HC29); assay: Synergistic agonist activity at NOD2 in human PBMC assessed as induction of TNFalpha production at 1 uM incubated for 18 hrs in presence of IFN-gamma; assay type: cell-based; conditions: filed as agonist; procedure, shortened: as §2
PBMC [10] = assay: Synergistic potentiation of LPS-induced cytotoxicity of human PBMCs against human K562 cells assessed as increase in dead cells level at 1 uM incubated for 18 hrs before addition of K562 cells by CFSE/Sytox Blue staining based flow cytometry relative to control
[11] = target: Nucleotide-binding oligomerization domain-containing protein 2 (Homo sapiens) (UniProt Q9HC29); assay: Synergistic agonist activity at NOD2 in human PBMC assessed as induction of IL-1beta production at 1 uM incubated for 18 hrs in presence of IFN-gamma; assay type: cell-based; conditions: filed as agonist; procedure, shortened: as §2
[12] = target: Nucleotide-binding oligomerization domain-containing protein 2 (Homo sapiens) (UniProt Q9HC29); assay: Synergistic agonist activity at NOD2 in human PBMC assessed as induction of IL-6 production at 1 uM incubated for 18 hrs in presence of LPS; assay type: cell-based; conditions: filed as agonist; procedure, shortened: as §2
[13] = target: Nucleotide-binding oligomerization domain-containing protein 2 (Homo sapiens) (UniProt Q9HC29); assay: Synergistic agonist activity at NOD2 in human PBMC assessed as induction of TNF-alpha production at 1 uM incubated for 18 hrs in presence of LPS; assay type: cell-based; conditions: filed as agonist; procedure, shortened: as §2

Chain of Nucleotide-binding oligomerization domain-containing protein 2 (Homo sapiens) (Q9HC29 whole entry, the tested form may be a part): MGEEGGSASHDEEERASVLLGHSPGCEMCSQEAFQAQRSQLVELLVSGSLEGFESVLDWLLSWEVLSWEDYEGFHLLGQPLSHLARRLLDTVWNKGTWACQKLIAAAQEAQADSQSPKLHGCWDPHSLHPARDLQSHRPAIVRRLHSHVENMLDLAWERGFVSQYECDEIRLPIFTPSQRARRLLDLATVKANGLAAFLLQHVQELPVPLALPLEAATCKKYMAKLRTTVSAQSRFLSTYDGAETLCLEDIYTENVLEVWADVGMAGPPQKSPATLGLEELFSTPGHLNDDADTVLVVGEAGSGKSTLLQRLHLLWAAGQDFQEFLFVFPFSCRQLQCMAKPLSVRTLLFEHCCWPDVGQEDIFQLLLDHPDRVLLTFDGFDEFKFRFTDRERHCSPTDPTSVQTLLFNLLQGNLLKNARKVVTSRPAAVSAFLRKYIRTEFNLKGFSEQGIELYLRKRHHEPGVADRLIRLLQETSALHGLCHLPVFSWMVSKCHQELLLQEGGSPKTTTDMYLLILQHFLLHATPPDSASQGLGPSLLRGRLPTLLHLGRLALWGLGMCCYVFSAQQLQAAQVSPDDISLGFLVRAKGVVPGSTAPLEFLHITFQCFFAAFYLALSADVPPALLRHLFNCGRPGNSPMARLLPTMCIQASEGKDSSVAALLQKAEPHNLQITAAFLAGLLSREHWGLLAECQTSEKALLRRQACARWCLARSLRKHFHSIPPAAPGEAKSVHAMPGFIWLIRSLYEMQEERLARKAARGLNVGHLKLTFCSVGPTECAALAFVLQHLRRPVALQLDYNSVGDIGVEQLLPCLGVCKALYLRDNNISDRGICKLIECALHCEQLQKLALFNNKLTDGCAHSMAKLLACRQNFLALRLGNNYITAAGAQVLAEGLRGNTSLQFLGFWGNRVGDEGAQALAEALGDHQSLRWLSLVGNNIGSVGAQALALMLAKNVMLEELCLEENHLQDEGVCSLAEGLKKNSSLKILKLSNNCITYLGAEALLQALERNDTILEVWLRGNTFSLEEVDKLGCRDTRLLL

Activity [1]	Activity [2]	Activity [3]	Activity [4]	Activity [6]	Activity [7]	Activity [8]	Activity [9]	Activity [11]	Activity [12]	Activity [13]	SMILES	Activity (PBMC [5])	Activity (PBMC [10])
Active	Active	Active	Active								CC(=O)N[C@@H]1[C@@H](O[C@H](C)C(=O)N[C@@H](C)C(=O)N[C@H](CCC(=O)O)C(N)=O)[C@@H](O)[C@@H](CO)O[C@H]1O		
Active	Active	Active	Active	Active	Active	Active	Active	Active	Active	Active	CCOC(=O)CC[C@@H](NC(=O)[C@@H](NC(=O)CNC(=O)/C=C/c1ccc(OC(=O)CC23CC4CC(CC(C4)C2)C3)c(OC)c1)C(C)C)C(=O)OCC	Active	Active
											COc1cc(/C=C/C(=O)NCC(=O)N[C@H](C(=O)N[C@H](CCC(=O)OC2CCCC2)C(=O)OC2CCCC2)C(C)C)ccc1O	Active	Active
